# Results taken from PMC3169777 (European Journal of Clinical Pharmacology, 2011).
# Like-named read-outs stand apart in the source and are kept apart here.
# How the values were obtained:
# [1] = system: ETA and ETB receptors; details: cited from earlier work
# [2] = system: human hepatic transporters; details: preclinical models, cited from earlier work
# [3] = rats; cited from earlier work
# [4] = system: bile salts; details: rats, ref Actelion Pharmaceuticals, data on file, cited from earlier work
# [5] = format: in vivo; details: male, human, plasma, plasma macitentan
# Outline: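 Single fasted doses of 0.2–600 mg were given, 6 active subjects per group. EDTA plasma was spun 10 min at 1,500 g, 4°C, and stored at −20°C. Sampling ran to 48 h, or 144 h for the 300 and 600 mg groups. Parent and metabolite were quantified by validated LC-MS/MS (linear 1–2,000 ng/ml, LOQ 1.0 ng/ml). Cmax, tmax, AUC and t1/2 were derived non-compartmentally.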
# [6] = Metabolic profiling of plasma and urine; format: in vivo, human; details: pooled urine of two subjects, 600-mg dose group
# [7] = Simulation of multiple-dose profiles using the single-dose data; set-up: species or system human; details: once-a-day regimen, data not shown
# [8] = system: total bile salts; test: Serum total bile salts; format: in vivo, human
# Outline: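 Venous blood was drawn predose and at 1, 2, 3 and 4 h in fasted subjects, with no later draws because of a meal. Tubes without anticoagulant stood 30 min at room temperature, were spun 10 min at 1,500 g, 4°C, and serum was kept at −20°C. An enzymatic assay was used (detection limit 1 μmol/l). AUC0–4h was derived non-compartmentally and compared with placebo by ANOVA (P < 0.05).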
# [9] = system: healthy male subjects; test: Safety and tolerability; format: in vivo, human; details: for Abdominal pain: number of subjects reporting adverse event / Back pain: number of subjects reporting adverse event / Flushing: number of subjects reporting adverse event / Headache: number of subjects reporting adverse event / Hepatic function abnormal: number of subjects reporting adverse event / Leukocytosis: number of subjects reporting adverse event / Nasopharyngitis: number of subjects reporting adverse event / Nausea: number of subjects reporting adverse event / Neck pain: number of subjects reporting adverse event / Rhinitis: number of subjects reporting adverse event / Vomiting: number of subjects reporting adverse event: n = 6
# Outline: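 Double-blind, randomised, placebo-controlled single-ascending-dose design in healthy males: new group of 8 per level (6 active, 2 placebo), doses 0.2–600 mg, fasted. Next dose given only after safety review. Confinement from about 12 h predose to 48 h postdose. Adverse events, vital signs, 12-lead ECG, clinical laboratory and physical examination recorded. Descriptive analysis with placebo subjects pooled.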
# [10] = system: ETB receptors; details: isolated rat aortic and tracheal preparations; cited from earlier work
# [11] = system: ETA receptors; details: isolated rat aortic and tracheal preparations; cited from earlier work
# [12] = system: patients with treatment-resistant hypertension; details: cited from earlier work
smiles,measurement,setting,value
"CCCNS(=O)(=O)Nc1ncnc(OCCOc2ncc(Br)cn2)c1-c1ccc(Br)cc1 [macitentan, N-[5-(4-Bromophenyl)-6-(2-(5-bromopyrimidin-2-yloxy)ethoxy)pyrimidin-4-yl]-N′-propylsulfamide]",selectivity for ETA receptors over ETB receptors,[1],about 50 fold
same,inhibition of human hepatic transporters,"[2]; ref Actelion Pharmaceuticals, data on file",did not inhibit
same,half-life,[3],2 h
same,volume of distribution,[3],1 L/kg
same,effect on circulating bile salts,[4],does not increase circulating bile salts
same,half-life,"[5]; 600 mg, apparent terminal half-life, two higher dose groups (300 and 600 mg)",~16 h
same,Tmax,"[5]; tmax in most subjects, individual values",4 to 12 h
same,detection in urine,[6],no macitentan and ACT-132577 could be detected
same,predicted accumulation factor upon repeated dosing,[7],1.7
same,effect on serum total bile salts at the lowest dose,"[8]; single dose 0.2 mg macitentan, P < 0.05 compared with placebo",small but statistically significant effect
same,effect on serum total bile salt concentrations,"[8]; single doses of up to 600 mg, 4-h observation period",no dose-dependent effect
same,"increased alanine aminotransferase, times the upper limit of normal","[9]; one subject, 600 mg macitentan, 7 days after drug administration",≤ 2 times the upper limit of normal
same,Abdominal pain: number of subjects reporting adverse event,[9]; single dose 0.2 mg macitentan,0
same,Back pain: number of subjects reporting adverse event,[9]; single dose 0.2 mg macitentan,0
same,Flushing: number of subjects reporting adverse event,[9]; single dose 0.2 mg macitentan,0
same,Headache: number of subjects reporting adverse event,[9]; single dose 0.2 mg macitentan,0
same,Hepatic function abnormal: number of subjects reporting adverse event,[9]; single dose 0.2 mg macitentan,0
same,Leukocytosis: number of subjects reporting adverse event,[9]; single dose 0.2 mg macitentan,0
same,Nasopharyngitis: number of subjects reporting adverse event,[9]; single dose 0.2 mg macitentan,0
same,Nausea: number of subjects reporting adverse event,[9]; single dose 0.2 mg macitentan,0
same,Neck pain: number of subjects reporting adverse event,[9]; single dose 0.2 mg macitentan,0
same,Rhinitis: number of subjects reporting adverse event,[9]; single dose 0.2 mg macitentan,0
same,Vomiting: number of subjects reporting adverse event,[9]; single dose 0.2 mg macitentan,0
same,Abdominal pain: number of subjects reporting adverse event,[9]; single dose 1 mg macitentan,0
same,Back pain: number of subjects reporting adverse event,[9]; single dose 1 mg macitentan,0
same,Flushing: number of subjects reporting adverse event,[9]; single dose 1 mg macitentan,0
same,Headache: number of subjects reporting adverse event,[9]; single dose 1 mg macitentan,0
same,Hepatic function abnormal: number of subjects reporting adverse event,[9]; single dose 1 mg macitentan,0
same,Leukocytosis: number of subjects reporting adverse event,[9]; single dose 1 mg macitentan,0
same,Nasopharyngitis: number of subjects reporting adverse event,[9]; single dose 1 mg macitentan,0
same,Nausea: number of subjects reporting adverse event,[9]; single dose 1 mg macitentan,0
same,Neck pain: number of subjects reporting adverse event,[9]; single dose 1 mg macitentan,0
same,Rhinitis: number of subjects reporting adverse event,[9]; single dose 1 mg macitentan,0
same,Vomiting: number of subjects reporting adverse event,[9]; single dose 1 mg macitentan,0
same,Abdominal pain: number of subjects reporting adverse event,[9]; single dose 5 mg macitentan,0
same,Back pain: number of subjects reporting adverse event,[9]; single dose 5 mg macitentan,0
same,Flushing: number of subjects reporting adverse event,[9]; single dose 5 mg macitentan,0
same,Headache: number of subjects reporting adverse event,[9]; single dose 5 mg macitentan,0
same,Hepatic function abnormal: number of subjects reporting adverse event,[9]; single dose 5 mg macitentan,0
same,Leukocytosis: number of subjects reporting adverse event,[9]; single dose 5 mg macitentan,0
same,Nasopharyngitis: number of subjects reporting adverse event,[9]; single dose 5 mg macitentan,0
same,Nausea: number of subjects reporting adverse event,[9]; single dose 5 mg macitentan,0
same,Neck pain: number of subjects reporting adverse event,[9]; single dose 5 mg macitentan,0
same,Rhinitis: number of subjects reporting adverse event,[9]; single dose 5 mg macitentan,0
same,Vomiting: number of subjects reporting adverse event,[9]; single dose 5 mg macitentan,0
same,Abdominal pain: number of subjects reporting adverse event,[9]; single dose 25 mg macitentan,0
same,Back pain: number of subjects reporting adverse event,[9]; single dose 25 mg macitentan,0
same,Flushing: number of subjects reporting adverse event,[9]; single dose 25 mg macitentan,0
same,Headache: number of subjects reporting adverse event,[9]; single dose 25 mg macitentan,2
same,Hepatic function abnormal: number of subjects reporting adverse event,[9]; single dose 25 mg macitentan,0
same,Leukocytosis: number of subjects reporting adverse event,[9]; single dose 25 mg macitentan,0
same,Nasopharyngitis: number of subjects reporting adverse event,[9]; single dose 25 mg macitentan,1
same,Nausea: number of subjects reporting adverse event,[9]; single dose 25 mg macitentan,0
same,Neck pain: number of subjects reporting adverse event,[9]; single dose 25 mg macitentan,0
same,Rhinitis: number of subjects reporting adverse event,[9]; single dose 25 mg macitentan,0
same,Vomiting: number of subjects reporting adverse event,[9]; single dose 25 mg macitentan,0
same,Abdominal pain: number of subjects reporting adverse event,[9]; single dose 100 mg macitentan,0
same,Back pain: number of subjects reporting adverse event,[9]; single dose 100 mg macitentan,0
same,Flushing: number of subjects reporting adverse event,[9]; single dose 100 mg macitentan,0
same,Headache: number of subjects reporting adverse event,[9]; single dose 100 mg macitentan,1
same,Hepatic function abnormal: number of subjects reporting adverse event,[9]; single dose 100 mg macitentan,0
same,Leukocytosis: number of subjects reporting adverse event,[9]; single dose 100 mg macitentan,1
same,Nasopharyngitis: number of subjects reporting adverse event,[9]; single dose 100 mg macitentan,0
same,Nausea: number of subjects reporting adverse event,[9]; single dose 100 mg macitentan,0
same,Neck pain: number of subjects reporting adverse event,[9]; single dose 100 mg macitentan,1
same,Rhinitis: number of subjects reporting adverse event,[9]; single dose 100 mg macitentan,0
same,Vomiting: number of subjects reporting adverse event,[9]; single dose 100 mg macitentan,0
same,Abdominal pain: number of subjects reporting adverse event,[9]; single dose 300 mg macitentan,0
same,Back pain: number of subjects reporting adverse event,[9]; single dose 300 mg macitentan,1
same,Flushing: number of subjects reporting adverse event,[9]; single dose 300 mg macitentan,0
same,Headache: number of subjects reporting adverse event,[9]; single dose 300 mg macitentan,2
same,Hepatic function abnormal: number of subjects reporting adverse event,[9]; single dose 300 mg macitentan,0
same,Leukocytosis: number of subjects reporting adverse event,[9]; single dose 300 mg macitentan,0
same,Nasopharyngitis: number of subjects reporting adverse event,[9]; single dose 300 mg macitentan,0
same,Nausea: number of subjects reporting adverse event,[9]; single dose 300 mg macitentan,0
same,Neck pain: number of subjects reporting adverse event,[9]; single dose 300 mg macitentan,0
same,Rhinitis: number of subjects reporting adverse event,[9]; single dose 300 mg macitentan,0
same,Vomiting: number of subjects reporting adverse event,[9]; single dose 300 mg macitentan,0
same,Abdominal pain: number of subjects reporting adverse event,[9]; single dose 600 mg macitentan,1
same,Back pain: number of subjects reporting adverse event,[9]; single dose 600 mg macitentan,0
same,Flushing: number of subjects reporting adverse event,[9]; single dose 600 mg macitentan,1
same,Headache: number of subjects reporting adverse event,[9]; single dose 600 mg macitentan,5
same,Hepatic function abnormal: number of subjects reporting adverse event,[9]; single dose 600 mg macitentan,1
same,Leukocytosis: number of subjects reporting adverse event,[9]; single dose 600 mg macitentan,0
same,Nasopharyngitis: number of subjects reporting adverse event,[9]; single dose 600 mg macitentan,0
same,Nausea: number of subjects reporting adverse event,[9]; single dose 600 mg macitentan,2
same,Neck pain: number of subjects reporting adverse event,[9]; single dose 600 mg macitentan,0
same,Rhinitis: number of subjects reporting adverse event,[9]; single dose 600 mg macitentan,2
same,Vomiting: number of subjects reporting adverse event,[9]; single dose 600 mg macitentan,2
same,maximum tolerated dose,"[9]; single dose, healthy male subjects",300 mg
same,"effects on vital signs, ECG and clinical laboratory variables",[9]; single doses 0.2 to 600 mg,no clinically significant drug-related effects
"Cc1cc2c(cc1CC(=O)c1sccc1S(=O)(=O)Nc1onc(C)c1Cl)OCO2 [sitaxentan, reference compound]",interaction with human hepatic transporters,[2],substrates of and inhibit human hepatic transporters
"COc1ccccc1Oc1c(NS(=O)(=O)c2ccc(C(C)(C)C)cc2)nc(-c2ncccn2)nc1OCCO [bosentan, reference compound]",effect on plasma bile salts,[4]; intravenous administration,acute increase in plasma bile salts
NS(=O)(=O)Nc1ncnc(OCCOc2ncc(Br)cn2)c1-c1ccc(Br)cc1 [ACT-132577],selectivity for ETA receptors over ETB receptors,[1],~16 fold
same,affinity for ETA and ETB receptors compared with macitentan,[1]; preclinical experiments,lower
same,potency as endothelin receptor antagonist compared with macitentan,[1]; receptor binding and functional assays,less potent
same,half-life,[3],8.5 h
same,fold less potent than macitentan in blocking ETB receptors,[10],up to 5 fold
same,detection in urine,[6],no macitentan and ACT-132577 could be detected
same,predicted accumulation factor upon repeated dosing,[7],10
same,fold less potent than macitentan in blocking ETA receptors,[11],up to 5 fold
COc1cc(OC)nc(O[C@H](C(=O)O)C(OC)(c2ccccc2)c2ccccc2)n1 [darusentan],"oedema or fluid retention, patients affected",[12],27%
